Measurements collected from several papers.
Protocols differ between the studies behind these lines.
Target: Tyrosine-protein kinase SYK (SYK, Homo sapiens, UniProt P43405)

CCC(=O)N[C@H]1CC[C@@H](C(=O)N(C)c2ccc(-c3nc4ccccc4o3)cc2)C1 — remaining binding (cell-free assay; competition with immobilised ligand; 1 µM): 100%
O=C(c1ccc(Nc2ncc(Cl)c(-c3cc4ccccc4s3)n2)cc1)N1CCC(N2CCCC2)CC1 — remaining binding (binding; competition with immobilised ligand; 1 µM): 8.6%
CN(C)c1nccc(-c2cnn3ncccc23)n1 — remaining binding (binding; 1 µM): 100%
CNC(=O)[C@@H]1CC[C@@H](n2c(-c3ccc4cnccc4c3)nc3ccc(C(=O)NCc4cccc(C(N)=O)c4)cc32)C1 — remaining binding (binding; competition with immobilised ligand; 1 µM): 99%
N#CC1(c2ccccn2)CCN(Cc2cc(C(=O)N3CCCC3)c(=O)n3ccccc23)CC1 — remaining binding (cell-free assay; competition with immobilised ligand; 1 µM): 92%
O=C(NCCCN1CCOCC1)c1ccc(Nc2ncc(Cl)c(-c3ccc(Cl)s3)n2)cc1 — remaining binding (binding; competition with immobilised ligand; 1 µM): 34%
O=c1nc(-c2ccccn2)sc2ccccc12 — remaining binding (cell-free assay; competition with immobilised ligand; 1 µM): 97%
C[C@H]1CCN(c2nccc(-c3cnn4ncccc34)n2)C1 — remaining binding (binding; 1 µM): 82%
CSc1cccnc1N1CCN(Cc2nc3ccccc3[nH]2)CC1 — remaining binding (cell-free assay; competition with immobilised ligand; 1 µM): 100%
FC(F)(F)Oc1cccc(-c2cnc3ccc(-c4ccncc4)nn23)c1 — remaining binding (binding; competition with immobilised ligand; 5 µM): 64%
Cc1cnn2ncc(-c3ccnc(N(C)C)n3)c2c1 — remaining binding (binding; 1 µM): 100%
c1cncc(-c2cccc(Nc3nccc(NC4CCCCC4)n3)c2)c1 — remaining binding (binding; competition with immobilised ligand; 10 µM): 16%
COc1cnc(Nc2cccc(S(N)(=O)=O)c2)nc1N1CCN(c2ccccc2)CC1 — remaining binding (binding; competition with immobilised ligand; 1 µM): 86%
O=C(Nc1cccnn1)N1CCC(=Cc2cccc(Oc3ccc(C(F)(F)F)cn3)c2)CC1 — remaining binding (cell-free assay; competition with immobilised ligand; 1 µM): 100%
N[C@@H]1CCN(c2nccc(-c3cnn4ncccc34)n2)C1 — remaining binding (binding; 1 µM): 100%
C[C@@H]1CN(c2cc(-c3n[nH]c4ccc(OC5(C)CC5)cc34)ncn2)C[C@H](C)O1 — remaining binding (cell-free assay; competition with immobilised ligand; 0.1 µM): 96%
CN(C)c1nccc(-c2cnc3ncccn23)n1 — remaining binding (binding; 1 µM): 78%
Cc1cnc(Nc2ccc(C(=O)N3CCC(N4CCCC4)CC3)cc2)nc1-c1cc2ccccc2s1 — remaining binding (binding; competition with immobilised ligand; 1 µM): 7.7%
CN(C)c1ncc(F)c(-c2cnn3ncccc23)n1 — remaining binding (binding; 1 µM): 76%
O=C(NCC1CCOCC1)c1n[nH]cc1NC(=O)c1c(F)cccc1F — remaining binding (binding; competition with immobilised ligand; 1 µM): 100%
